Active and inactive are the calls of the source.
Key:
[1] = target: T1, Toll-like receptor 7 (Homo sapiens) (UniProt Q9NYK1); assay: Agonist activity at TLR7 in human whole blood assessed as induction of IFN-alpha/beta by measuring increase in secreted alkaline phosphatase level pretreated for 24 hrs followed by HEK-IFN-alpha/beta reporter cell addition after 24 hrs by spectrophotometric method
T1 sequence (whole entry): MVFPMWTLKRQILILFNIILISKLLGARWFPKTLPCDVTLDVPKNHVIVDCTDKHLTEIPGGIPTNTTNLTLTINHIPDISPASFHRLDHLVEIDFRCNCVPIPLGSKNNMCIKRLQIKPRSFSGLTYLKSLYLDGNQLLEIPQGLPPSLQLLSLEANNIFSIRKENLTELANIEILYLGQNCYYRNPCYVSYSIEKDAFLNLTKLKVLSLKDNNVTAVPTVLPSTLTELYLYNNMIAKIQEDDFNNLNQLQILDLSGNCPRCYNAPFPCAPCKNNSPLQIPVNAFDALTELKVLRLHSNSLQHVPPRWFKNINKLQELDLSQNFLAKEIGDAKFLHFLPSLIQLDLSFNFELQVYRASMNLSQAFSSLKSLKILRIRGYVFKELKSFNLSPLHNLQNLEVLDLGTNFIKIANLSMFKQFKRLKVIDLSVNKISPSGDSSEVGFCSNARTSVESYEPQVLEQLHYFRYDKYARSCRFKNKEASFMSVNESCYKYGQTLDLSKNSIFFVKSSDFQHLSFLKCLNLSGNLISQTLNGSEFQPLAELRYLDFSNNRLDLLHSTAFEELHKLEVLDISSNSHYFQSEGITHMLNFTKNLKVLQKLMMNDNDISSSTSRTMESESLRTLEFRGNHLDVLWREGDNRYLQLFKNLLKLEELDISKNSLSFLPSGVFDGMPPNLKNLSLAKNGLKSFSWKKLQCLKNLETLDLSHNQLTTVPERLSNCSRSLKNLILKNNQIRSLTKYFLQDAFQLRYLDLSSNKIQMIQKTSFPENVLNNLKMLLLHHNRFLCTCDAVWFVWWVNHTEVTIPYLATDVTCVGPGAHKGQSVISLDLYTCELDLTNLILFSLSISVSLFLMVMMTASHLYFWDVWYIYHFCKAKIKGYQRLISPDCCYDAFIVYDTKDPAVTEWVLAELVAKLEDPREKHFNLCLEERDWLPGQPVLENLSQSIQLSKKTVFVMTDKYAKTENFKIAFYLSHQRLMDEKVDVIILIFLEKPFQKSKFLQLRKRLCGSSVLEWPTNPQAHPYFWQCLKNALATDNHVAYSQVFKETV
Outline: (§1)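 Heparinized human whole blood, diluted 1:2 in RPMI with 10% FBS, was incubated with serial compound dilutions at 37°C for 24 h. Supernatant was moved by liquid handler onto HEK-IFNα/β, HEK-IFNγ or HEK-TNFα/IL-1β reporter cells (1x10⁶ cells/mL, DMEM with 10% FBS) for 24 h at 37°C. Plates were washed and given detection medium for 16 h, then sAP read at 620 nm. Calibration used serum spiked with IFN-α, IFN-γ or TNF-α.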

[2] = target: T2, Toll-like receptor 8 (Homo sapiens) (UniProt Q9NR97); assay: Agonist activity at TLR8 in human whole blood assessed as induction of IFN-gamma by measuring increase in secreted alkaline phosphatase level pretreated for 24 hrs followed by HEK-IFN-gamma reporter cell addition after 24 hrs by spectrophotometric method; outline: as §1
T2 sequence (whole entry): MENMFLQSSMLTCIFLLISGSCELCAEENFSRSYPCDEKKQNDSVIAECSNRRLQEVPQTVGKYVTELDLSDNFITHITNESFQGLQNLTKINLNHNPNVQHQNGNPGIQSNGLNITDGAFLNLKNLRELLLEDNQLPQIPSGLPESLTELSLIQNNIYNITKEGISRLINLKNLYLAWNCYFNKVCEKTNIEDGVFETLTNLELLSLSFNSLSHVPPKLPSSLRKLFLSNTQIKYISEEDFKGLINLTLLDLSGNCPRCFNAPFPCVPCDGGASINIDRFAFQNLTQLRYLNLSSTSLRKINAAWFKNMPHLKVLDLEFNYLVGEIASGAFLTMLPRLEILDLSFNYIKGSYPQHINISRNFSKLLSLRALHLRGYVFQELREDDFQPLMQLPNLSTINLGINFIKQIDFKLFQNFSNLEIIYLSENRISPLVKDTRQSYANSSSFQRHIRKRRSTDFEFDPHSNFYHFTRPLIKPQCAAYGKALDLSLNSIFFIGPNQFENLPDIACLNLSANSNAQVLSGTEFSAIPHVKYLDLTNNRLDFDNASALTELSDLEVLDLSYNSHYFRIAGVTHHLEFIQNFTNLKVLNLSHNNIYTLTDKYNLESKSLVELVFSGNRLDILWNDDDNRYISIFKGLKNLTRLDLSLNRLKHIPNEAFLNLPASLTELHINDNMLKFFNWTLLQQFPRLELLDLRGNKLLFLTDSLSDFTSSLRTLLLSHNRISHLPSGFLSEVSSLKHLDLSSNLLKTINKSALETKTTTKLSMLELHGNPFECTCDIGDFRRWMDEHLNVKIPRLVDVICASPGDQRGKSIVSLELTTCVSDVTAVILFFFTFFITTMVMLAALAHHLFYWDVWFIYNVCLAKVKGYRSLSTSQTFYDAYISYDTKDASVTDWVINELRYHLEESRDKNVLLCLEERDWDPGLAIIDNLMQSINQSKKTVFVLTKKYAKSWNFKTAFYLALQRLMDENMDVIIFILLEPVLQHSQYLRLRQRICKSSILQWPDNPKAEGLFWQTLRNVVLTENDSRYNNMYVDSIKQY

[3] = target: T2, Toll-like receptor 8 (Homo sapiens); assay: Agonist activity at TLR8 in human whole blood assessed as induction of TNF-alpha/IL-1beta by measuring increase in secreted alkaline phosphatase level pretreated for 24 hrs followed by HEK-TNF-alpha/IL-1beta reporter cell addition after 24 hrs by spectrophotometric method; outline: as §1
[4] = target: T2, Toll-like receptor 8 (Homo sapiens); assay: Agonist activity at TLR8 in human […] conventional dendritic cells assessed as upregulation of CD80 expression after 16 hrs by efluor 780 dye based flow cytometry
Outline: (§2)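 Human PBMCs were incubated with serial compound dilutions at 37 °C for 16 h, with DMSO controls. Cells were stained with eFluor780 viability dye, then lineage and DC antibodies plus CD80 PE, and fixed. 250,000 gated events were acquired. pDCs were gated as Live Lin⁻ CD123⁺ CD303⁺ CD304⁺ HLA-DR⁺. cDCs were gated as Lin⁻ CD1c⁺ CD141⁻ CD11c⁺ HLA-DR⁺ or Lin⁻ CD141⁺ CD1c⁻ HLA-DR⁺. Median fluorescence intensity was quantified.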

[5] = target: T2, Toll-like receptor 8 (Homo sapiens); assay: Agonist activity at TLR8 in human CD141 positive conventional dendritic cells assessed as upregulation of CD80 expression after 16 hrs by efluor 780 dye based flow cytometry; outline: as §2
[6] = target: T1, Toll-like receptor 7 (Homo sapiens); assay: Agonist activity at TLR7 in human plasmacytoid dendritic cells assessed as upregulation of CD80 expression after 16 hrs by efluor 780 dye based flow cytometry; outline: as §2

Measured: Activity

CCCCNc1nc(N)nc(C)c1CCCN1CCOCC1
active: [1] | [2] | [3] | [4] | [5] | [6]

From ChEMBL document CHEMBL4007404, “Identification of High-Potency Human TLR8 and Dual TLR7/TLR8 Agonists in Pyrimidine-2,4-diamines” (J Med Chem, 2017)
